Measurements taken from ChEMBL document CHEMBL1154084, “Preparation and antitubercular activities in vitro and in vivo of novel Schiff bases of isoniazid” (Eur J Med Chem, 2009).
Converted amounts (≈) assume the structure as drawn.

Tests used:
[1] = test system: Mycobacterium tuberculosis; experiment: Antitubercular activity against Mycobacterium tuberculosis H37Rv by broth dilution method; assay type: functional
[2] = Selectivity index, ratio IC50 for african green monkey Vero cells to MIC for Mycobacterium tuberculosis H37Rv; assay type: functional
Summary of the method: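 Vero cells exposed 72 h, at up to ten times the MIC, with viability read by a cell proliferation assay. SI is IC50 divided by the MIC against H37Rv; the screening criterion is SI >10.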

[3] = test system: Mycobacterium tuberculosis; experiment: Bacteriostatic activity in Mycobacterium tuberculosis Erdman infected in mouse macrophages assessed as reduction of colony forming units after 7 days; assay type: functional; details: 168 h
Summary of the method: (§1)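 CFU read at 7 days against drug-free controls. EC90 is the lowest concentration giving 90% CFU reduction (bacteriostatic); EC99 is the lowest giving 99% (bactericidal).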

[4] = test system: Mycobacterium tuberculosis; experiment: Bactericidal activity in Mycobacterium tuberculosis Erdman infected in mouse macrophages assessed as reduction of colony forming units after 7 days; assay type: functional; details: 168 h; summary of the method: as §1
[5] = Ratio of EC90 for Mycobacterium tuberculosis Erdman to MIC for Mycobacterium tuberculosis H37Rv; assay type: functional
[6] = test system: Mycobacterium tuberculosis; experiment: Antitubercular activity against Mycobacterium tuberculosis infected in C57BL/6 mouse assessed reduction in colony forming units per lung at 25 mg/kg administered for 2 days after 24 hrs post-infection measured after 3 days by short course therapy (Rvb=6.37 +/- 0.24 logCFU/lung); assay type: functional
[7] = test system: Mycobacterium tuberculosis; experiment: Antitubercular activity against Mycobacterium tuberculosis Erdman by broth dilution method; assay type: functional
Summary of the method: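 Modified 7H10 broth (no agar or malachite green; pH 6.6) with 10% OADC and 0.05% Tween 80; broth dilution MIC90. Inoculum grown 5 days at 37°C on rotary shaker, diluted to 100 Klett units/mL (about 5 × 10^7 cfu/mL), checked by triplicate 7H10 agar counts after 4 weeks at 37°C. Compounds dissolved in DMSO, diluted in distilled water; isoniazid and PAS as reference standards.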

[8] = species on record: Mus musculus; experiment: Toxicity in C57BL/6 mouse assessed as overt toxicity; assay type: organism-based; details: in vivo
Summary of the method: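 C57BL/6 mice infected intranasally with approximately one million viable M. tuberculosis organisms. Dosing by gavage at 25 mg/kg body weight (compound in DMSO diluted in distilled water), starting one day post-infection and given for two days. Animals observed for ill effects or overt toxicity until sacrifice by CO2 inhalation three days post-infection. Groups of six mice.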

[9] = test system: Mycobacterium tuberculosis; experiment: Antitubercular activity against Mycobacterium tuberculosis infected in CD1 mouse assessed colony forming units per lung at 25 mg/kg administered 5 days a week for 4 weeks after 1 week post-infection by long course therapy (Rvb=8.80 +/- 0.18 logCFU/lung); assay type: functional
[10] = test system: Mycobacterium tuberculosis; experiment: Antitubercular activity against Mycobacterium tuberculosis infected in C57BL/6 mouse assessed reduction in colony forming units per lung at 25 mg/kg administered for 2 days after 24 hrs post-infection measured after 3 days by short course therapy (Rvb=6.51 +/- 0.13 logCFU/lung); assay type: functional

Row | SMILES | MIC90 [1] [µg/mL] | Ratio [2] | EC90 [3] [µg/mL] | EC99 [4] [µg/mL] | Ratio [5] | other results
1 | O=C(N/N=C/c1ccc(Cl)c(Cl)c1)c1ccncc1 | 0.2 (≈ 0.68 µM) | >50 | 0.106 (≈ 0.36 µM) | 0.596 | 0.53 | –
2 | O=C(N/N=C/c1ccccc1)c1ccncc1 [N'-BENZYLIDENE ISONICOTINOHYDRAZIDE] | 0.05 (≈ 0.222 µM) | 4000 | – | – | – | –
3 | O=C(N/N=C/c1ccc(I)cc1)c1ccncc1 | 0.2 (≈ 0.57 µM) | >50 | – | – | – | –
4 | O=C(N/N=C/c1ccc(Cl)c([N+](=O)[O-])c1)c1ccncc1 | 0.39 (≈ 1.28 µM) | >64 | 0.078 (≈ 0.256 µM) | 0.3 | 0.2 | –
5 | O=C(N/N=C/c1ccccc1OCc1ccccc1)c1ccncc1 | – | – | – | – | – | log10cfu [6]: 5.49; MIC90 [7]: 0.06 µg/mL (≈ 0.181 µM); Activity [8]: Non-toxic
6 | CCCCOc1ccc(/C=N/NC(=O)c2ccncc2)cc1 | 0.1 (≈ 0.336 µM) | >2000 | – | – | – | –
7 | COc1cc(/C=N/NC(=O)c2ccncc2)cc(I)c1OC | 0.2 (≈ 0.486 µM) | 297 | – | – | – | –
8 | CCC/C=C/C=N/NC(=O)c1ccncc1 | < 6.25 | – | – | – | – | –
9 | O=C(N/N=C/C=C(c1ccccc1)c1ccccc1)c1ccncc1 | – | 68 | 0.028 (≈ 0.0855 µM) | 0.121 | 0.28 | –
10 | O=C(N/N=C/c1c(Cl)cccc1Cl)c1ccncc1 | < 6.25 | – | – | – | – | –
11 | CCCCC/C(=N\NC(=O)c1ccncc1)c1ccccc1 | 0.39 (≈ 1.32 µM) | 25 | 0.05 (≈ 0.169 µM) | 0.25 | 0.13 | –
12 | NNC(=O)c1ccncc1 [ISONIAZID] | – | – | – | – | 1 | log10cfu [6]: 5.58; MIC [1]: 0.03 µg/mL (≈ 0.219 µM); MIC [7]: 0.03 µg/mL (≈ 0.219 µM); log10cfu [9]: 4.71; Activity [8]: Non-toxic; log10cfu [10]: 4.96
13 | CC1C/C(=N/NC(=O)c2ccncc2)CC(C)(C)C1 (stereo not drawn) | < 0.025 | >2000 | 0.063 (≈ 0.243 µM) | 0.15 | 2.52 | –
14 | O=C(N/N=C/c1ccc(Cl)cc1)c1ccncc1 | 0.2 (≈ 0.77 µM) | >50 | 0.04 (≈ 0.154 µM) | 0.14 | 0.2 | –
15 | O=C(N/N=C/c1c(F)cccc1F)c1ccncc1 | 0.1 (≈ 0.383 µM) | >1250 | 0.037 (≈ 0.142 µM) | 0.15 | 0.37 | –
16 | CCCCCCCCCCCCC/C=N\NC(=O)c1ccncc1 | 0.2 (≈ 0.603 µM) | – | – | – | – | –
17 | COc1cc(/C=N/NC(=O)c2ccncc2)cc(I)c1O | 0.39 (≈ 0.982 µM) | >160 | – | – | – | –
18 | COc1ccc(/C=C/C=N/NC(=O)c2ccncc2)cc1 | – | >50 | – | – | – | –
19 | C/C=C/C=N/NC(=O)c1ccncc1 | < 6.25 | – | – | – | – | –
20 | O=C(N/N=C/C=N/NC(=O)c1ccncc1)c1ccncc1 | 0.1 (≈ 0.338 µM) | – | – | – | – | –
21 | O=C(N/N=C/c1ccccc1Cl)c1ccncc1 | 0.78 (≈ 3 µM) | >128 | – | – | – | –
22 | O=C(N/N=C/c1ccc(F)c(F)c1)c1ccncc1 | 1.56 (≈ 5.97 µM) | – | – | – | – | –
